Measurements collected from several papers.
Protocols differ between the studies behind these lines.
Observed: metabolic stability
Species: human

NC1=N[C@@]2(c3ccc(F)cc3F)CO[C@@H](c3ncco3)C[C@H]2CS1  scaled CLint (liver microsomes): < 8.7 mL/min/kg
CC(C)(C)n1cc2c(n1)C(O)C(C)(C)C1(CCN(C(=O)c3ccc4[nH]ncc4c3)CC1)O2 (centres unmarked)  scaled CLint (liver microsomes): 17 mL/min/kg
Cc1ccc(F)c2cc(C(=O)N[C@@H]3CCC[C@H](N4CCN(S(C)(=O)=O)CC4)C3)[nH]c12  scaled CLint (hepatocytes; 0.5 µM, 2 h): 41 mL/min/kg
Cc1nc2ccc(C(=O)N3CCC4(CC3)Cc3cnn(C(C)C)c3C(O)C4)cc2[nH]1 (centres unmarked)  scaled CLint (liver microsomes): < 8 mL/min/kg
O=C1c2ccc(COc3cccc(F)c3)nc2CCN1c1ccc(F)cc1  scaled CLint (liver microsomes): 8.8 mL/min/kg
Cc1coc([C@H]2C[C@H]3CSC(N)=N[C@@]3(c3ccc(F)cc3F)CO2)n1  scaled CLint (liver microsomes): 69.6 mL/min/kg
Nc1nc(-c2cc(F)cc(NC(=O)Nc3cc(F)cc(-c4c[nH]c(N)n4)c3)c2)c[nH]1  scaled CLint (liver microsomes; 5 µM, pH 7.4): < 20.8 mL/min/kg
Cc1ccc(F)c2cc(C(=O)N[C@@H]3CCC[C@H](N4CCOCC4)C3)[nH]c12  scaled CLint (hepatocytes; 0.5 µM, 2 h): 75 mL/min/kg
Nc1nc(-c2ccc(NC(=O)c3ccc(Cl)c(Cl)c3)cc2F)c[nH]1  scaled CLint (liver microsomes; 5 µM, 1 h, pH 7.4): 10.9 mL/min/kg
Cc1coc([C@H]2C[C@H]3[C@@H](CF)SC(N)=N[C@@]3(c3ccc(F)cc3F)CO2)n1  scaled CLint (liver microsomes): 27.8 mL/min/kg
CC(C)N1Cc2cc(C(F)(F)F)ncc2C2=CN=C(NCc3c(F)ccc4c3CCO4)N3C=NC(C1=O)C23 (centres unmarked)  scaled CLint (liver microsomes; 100 µM, 30 min): 5.65 mL/min/kg
CC(=O)Nc1cc(Nc2cc(NC3CC3)n3ncc(C#N)c3n2)ccc1N(C)C[C@@H]1CCCN1  scaled CLint (hepatocytes; 1 µM, serum-free): 0.8 mL/min/kg
Cc1cc([C@H]2C[C@H]3[C@@H](C)SC(N)=N[C@@]3(c3ccc(F)cc3F)CO2)on1  scaled CLint (liver microsomes): < 8 mL/min/kg
O=C1c2ncc(COc3ccccc3)cc2CCN1c1ccc(F)cc1  scaled CLint (liver microsomes): 19 mL/min/kg
O=C(Nc1ccc(N2C(=O)c3cccc(Cl)c3C2=O)c(Cl)c1)c1ncccc1Cl  scaled CLint (liver microsomes; 1 µM, pH 7.4): 17.2 mL/min/kg
COc1ccc2nc3cc(Cl)ccc3c(Nc3cc(CN4CCCC4)c(O)c(CN4CCCC4)c3)c2n1  scaled CLint (hepatocytes; 1 µM): 3.8 mL/min/kg
CCCN(C)Cc1cc(-c2[nH]c3cccc(F)c3c(=O)c2C)ccc1Cc1ccc(OC(F)(F)F)cc1  scaled CLint (liver microsomes): 1040 mL/min/kg
Nc1nc(-c2ccc(NC(=O)Nc3cccc(-c4c[nH]c(N)n4)c3F)cc2F)c[nH]1  scaled CLint (liver microsomes; 5 µM, pH 7.4): < 20.8 mL/min/kg
O=C1c2ccc(COc3ccccc3)nc2CCN1c1ccc(F)cc1  scaled CLint (liver microsomes): 18 mL/min/kg
Cc1coc([C@H]2C[C@H]3[C@@H](C)SC(N)=N[C@@]3(c3ccc(F)cc3F)CO2)n1  scaled CLint (liver microsomes): < 8 mL/min/kg
